Screens: PubChem, several laboratories
PHOSPHO1 inh – PubChem AID 1565; Phosphoethanolamine/phosphocholine phosphatase (Homo sapiens), Q8TCT1; recombinant PHOSPHO1, absorbance phosphatase assay; 1.1% of 290,000 active; inhibition, % at 13.3 µM; in the data active = inhibition above about 60%
Runt-SMMHC FRET – inhibitors of RUNX1 Runt–CBFb-SMMHC binding, primary screen, biochemical, FRET, Cerulean-Runt, Venus-CBFb-SMMHC, uHTS. Cerulean-Runt/Venus-CBFb-SMMHC FRET ratio 530/480, 1 h. inhibition, % at 20 µM. 0.74% of 220,000 active;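 active = mean inhibition across duplicate retests at 20 µM reaching about 50%, limit read from the data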;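 also: 0% = DMSO wells and 100% = wells with excess untagged CBFb-SMMHC; inhibitors lower the FRET ratio by blocking Runt binding to CBFb-SMMHC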
HMGR II inh – inhibitors of E. faecalis class II HMGR, primary screen, biochemical, Enterococcus faecalis. HMG-CoA reductase (Enterococcus faecalis, mvaE). purified E. faecalis HMGR, NADPH absorbance 340 nm kinetic. inhibition, % at 10 µM. 0.41% of 190,000 active. AID 1066, 2008;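 active = inhibition above a set limit, the median over all tested compounds plus 3 SD, cut at about 9.5% in these data; inconclusive = no clear call, values can overlap the other calls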;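 also: enzyme runs in reverse so mevalonate oxidation gives rising NADPH absorbance; 0% = complete reaction with DMSO and 100% = background rate lacking mevalonate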
Wee1 degr inh – Wee1 degradation inhibitors, primary screen, cell-based, HeLa, Wee1K328M-luciferase, luminescence; Wee1-like protein kinase (Homo sapiens), P30291; HeLa Luc-Wee1K328M stability; 100% = proteasome inhibitor MG132 effect; reporter increase, % at 5 µM; AID 1321, 2008; 1.2% of 220,000 active;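 active = activation above the mean of all tested compounds plus 3 SD, set per screening run, cut at about 8.8% in these data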;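 also: cells exposed to compound for 20 h before luminescence read; 0% = DMSO alone and 100% = MG132 at 30 µM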
RanGTP-Imp inh – inhibitors of RanGTP-importin-beta interaction, primary screen, biochemical, FRET, CFP-Ran, YFP-importin-beta, homogeneous. cell-free CFP-Ran/YFP-importin-beta FRET ratio. AID 2216, 2009. Ran GTPase (GTP-bound) - importin-beta complex. inhibition, % (concentration not given with the values). 1.1% of 300,000 active;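 active = more than half of the replicate wells show a fall in the fluorescence ratio signal beyond about 16%, limit read from the data, passing the limit was not always enough; inconclusive = exactly half of the replicate wells pass the set limit; inactive = fewer than half of replicates pass the limit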;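 also: 0% = DMSO wells and 100% = Ran loaded with GDP instead of GTP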
Runt-CBFb FRET – inhibitors of RUNX1 Runt–CBFb binding, primary screen, biochemical, FRET, Cerulean-Runt, Venus-CBFb, uHTS. Cerulean-Runt/Venus-CBFb FRET ratio 530/480, 1 h. inhibition, % at 20 µM. 0.46% of 220,000 active;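 active = inhibition over about 50% at 20 µM in the single-dose screen, limit read from the data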;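 also: 0% = DMSO wells and 100% = excess unlabeled CBFb competitor control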
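Measured by: fluorescence energy transfer, 422 nm excitation, 530/480 nm emission; Assay system: Cerulean-Runt domain; Medium: Tris pH 7.5 buffer with BSA; Measure: loss of energy transfer signal; Controls: 5 µM unlabeled CBFb as full-inhibition high control; Incubation: protein complex preformed 1 h, compound exposure 1 h, room temperature, dark.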
Starred values were filed as active, the others as inactive. Sampled rows, rich in hits. Any-hit rate of the full collection: about 3.4%.

CCN=C(N/N=C/c1ccc([N+](=O)[O-])cc1)SC was read as PHOSPHO1 inh 20.1, Runt-SMMHC FRET 7.6, HMGR II inh -7.3, Wee1 degr inh 1.7, RanGTP-Imp inh -1.0 and Runt-CBFb FRET -8.7.
Screening O=C(N=C1SC2CS(=O)(=O)CC2N1Cc1ccccc1Cl)C1CCCO1 (stereo unspecified) returned PHOSPHO1 inh 22.2 and RanGTP-Imp inh -4.6.
For Nc1ncnc2nc(SCCc3ccccc3)[nH]c12 the results were PHOSPHO1 inh -4.9, Runt-SMMHC FRET -2.4, HMGR II inh -5.7, Wee1 degr inh 1.2, RanGTP-Imp inh inconclusive and Runt-CBFb FRET 0.4.
Screening CCCC(=O)Nc1cc2c(cc1C(C)=O)OCCO2 returned PHOSPHO1 inh 55.0, Runt-SMMHC FRET 2.8, HMGR II inh 0.6, Wee1 degr inh 1.4, RanGTP-Imp inh 3.6 and Runt-CBFb FRET 0.6.
For COc1ccc(/C=N\NC(=S)SCN2C(=O)C3CCC(C)(C2=O)C3(C)C)cc1 (stereo unspecified) the results were HMGR II inh 0.9, Wee1 degr inh -1.4 and RanGTP-Imp inh -1.6.
Cc1cc(=O)oc2c(CN3CC(C)OC(C)C3)c(O)c(Cl)cc12 (stereo unspecified) was read as PHOSPHO1 inh 34.9, Runt-SMMHC FRET 135.9*, HMGR II inh -1.7, Wee1 degr inh -1.6, RanGTP-Imp inh 33.6* and Runt-CBFb FRET 108.2*.
`CCOC(=O)N1CCN(Cc2nc3ccc([N+](=O)[O-])cc3c(=O)n2-c2ccccc2F)CC1` gave PHOSPHO1 inh 20.3 and RanGTP-Imp inh 2.5.
COc1ccccc1-n1c(N)c(C(=O)NCC2CCCO2)c2nc3ccccc3nc21 (stereo unspecified) was read as PHOSPHO1 inh -5.8, Runt-SMMHC FRET 2.2, HMGR II inh -7.1, Wee1 degr inh -1.5, RanGTP-Imp inh 57.3* and Runt-CBFb FRET -5.7.
`COc1ccc2nc(N3CCCCC3)c(C#N)cc2c1` gave PHOSPHO1 inh 14.4, Runt-SMMHC FRET 41.0, HMGR II inh -2.1, Wee1 degr inh 5.0, RanGTP-Imp inh 30.6* and Runt-CBFb FRET 74.4*.
`CC(C)(C)c1cn(-c2ccc(F)cc2)c(=S)[nH]1` gave PHOSPHO1 inh 68.8*, Runt-SMMHC FRET 6.9, HMGR II inh 0.1, Wee1 degr inh -0.8, RanGTP-Imp inh -3.2 and Runt-CBFb FRET 16.4.
`COc1ccc2nc(N3CCCC3)c(C#N)cc2c1` gave PHOSPHO1 inh 9.1, HMGR II inh 3.2, Wee1 degr inh 8.9*, RanGTP-Imp inh 0.9 and Runt-CBFb FRET 60.4*.
`CCCCn1c(NC(C)=O)c(C#N)c2nc3ccccc3nc21` gave PHOSPHO1 inh -2.3, Runt-SMMHC FRET 79.3*, HMGR II inh -0.9, Wee1 degr inh 1.3, RanGTP-Imp inh 30.3* and Runt-CBFb FRET 33.0.
CCCOc1c(Br)cc(C2C3=C(CCCC3=O)N(CC)C3=C2C(=O)CCC3)cc1OC was read as PHOSPHO1 inh -20.0, Runt-SMMHC FRET 89.6*, HMGR II inh 2.0, Wee1 degr inh -0.3, RanGTP-Imp inh 95.8* and Runt-CBFb FRET 93.7*.
C=CCc1cc(Cl)ccc1OCCOCCNCCOC was read as PHOSPHO1 inh 23.2, Runt-SMMHC FRET 1.5, HMGR II inh -4.8, Wee1 degr inh -2.1, RanGTP-Imp inh 2.7 and Runt-CBFb FRET -0.8.
`CC(=O)N1CCOc2ccc(S(=O)(=O)NCc3ccc(F)cc3)cc21` gave PHOSPHO1 inh 17.1 and RanGTP-Imp inh 0.9.
COc1cc(C(=O)NCCNC(=O)c2ccc(C)nc2)cc(OC)c1OC was read as PHOSPHO1 inh 15.1 and RanGTP-Imp inh 2.8.
Screening COCCN(C(=O)Cc1cccs1)C(C(=O)NC1CCCC1)c1cc(OC)c(OC)c(OC)c1 (stereo unspecified) returned PHOSPHO1 inh 61.5*, Runt-SMMHC FRET 0.1, HMGR II inh 1.1, Wee1 degr inh -2.5, RanGTP-Imp inh 5.8 and Runt-CBFb FRET -0.7.
`O=C(COc1coc(CN2CCc3ccccc3C2)cc1=O)Nc1cccc(Cl)c1` gave RanGTP-Imp inh 2.1.
